From PubChem
This is a sample that favours compounds with a hit; in the whole collection about 1.4% have one here.
iPSC survival up: enhancers of single-cell hiPSC survival, primary screen, ATPlite luminescence | survival enhancement, % at 20 µM | 100% = ROCK inhibitor wells, 0% = DMSO | 0.044% of 360,000 active; in the data active = survival enhancement above about 18%;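 note: cells exposed to compounds for 16 hours before the ATP read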
APOBEC3G inh: APOBEC3G DNA deaminase inhibitors, primary screen, biochemical, fluorescence, single-stranded DNA substrate, uHTS; recombinant A3G, ssDNA deamination FAM/TAMRA fluorescence; AID 493012, 2011; inhibition, % at 20 µM; 0.28% of 330,000 active; DNA dC->dU-editing enzyme APOBEC-3G (Homo sapiens), Q9HC16;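 active = inhibition of at least 40% at 20 µM, with no more than 30% in the related APOBEC3A deaminase screen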
HKDC1 inh: HKDC1 hexokinase inhibitors, primary screen, biochemical, fluorescence, uHTS; 0.16% of 340,000 active; inhibition, % at 20 µM; Q2TB90; recombinant HKDC1, G6PDH/diaphorase resazurin coupled fluorescence;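 active = inhibition above about 35% when tested at 20 µM, limit read from the data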
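Test system: recombinant HKDC1 (HK5) hexokinase enzyme, produced in-house / Doses: 20 µM test compound, 1% DMSO / Timing: 90 min, room temperature / Detection: G6PDH/diaphorase-coupled fluorescence, 1 mM NADP, 100 µM resazurin, 525/613 nm / Control set: DMSO wells with and without enzyme mix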
PfGluPho inh: PfG6PD enzyme inhibitors, primary screen, biochemical, fluorescence intensity, uHTS; glucose-6-phosphate dehydrogenase-6-phosphogluconolactonase (Plasmodium falciparum 3D7); PfGluPho enzyme, NADPH resazurin-diaphorase fluorescence; inhibition, % at 20 µM; 0.78% of 350,000 active; AID 504690, 2011;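 active = inhibition reaching at least a set limit at 20 µM in the primary screen, cut at about 59% in these data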
A3A deaminase: APOBEC3A ssDNA deaminase inhibitors, primary screen, selectivity assay for APOBEC3G inhibitor project, biochemical, FAM/TAMRA oligo cleavage fluorescence; recombinant A3A, FAM/TAMRA ssDNA deamination fluorescence; inhibition, % at 20 µM; 0.41% of 330,000 active;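 active = at least 40% inhibition at 20 µM here, with at most 30% in a related deaminase screen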
A3A conf: APOBEC3A deaminase inhibitors, retest, confirmation, selectivity assay for APOBEC3G inhibitor project, biochemical, single concentration, fluorescence readout | shares compounds with A3A deaminase | recombinant A3A, ssDNA deaminase UDG fluorescence assay | inhibition, % at 20 µM | 63% of 1,400 active | AID 493151, 2011;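 active = inhibition reaching a set limit, 80% of the first screen's cutoff, at 20 µM in any replicate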
UDG ctr A3A: E. coli UDG inhibitors, confirmation, counter-screen for APOBEC3A inhibitor project, biochemical, single concentration, fluorescence, FAM/TAMRA oligo; shares compounds with A3A deaminase; inhibition, % at 20 µM; UDG counterscreen, FAM/TAMRA uracil oligo fluorescence; 1,000 tested, under 10 active; call rule not given here
Of the large screens only hits and unclear results are named; the others gave an inactive call (follow-up assays come after a bar, where shown).

O=C(Nc1ccn(CC(=O)N2CCN(c3ccccn3)CC2)c(=O)n1)OCc1ccccc1	none
C/C(=N\NC(=O)CN1CCCCC1)c1cccc([N+](=O)[O-])c1	none
Cc1ccc(OCc2ccoc2C(=O)O)cc1C	A3A deaminase 42 | A3A conf 37 | UDG ctr A3A inactive
CCOc1ccc(OC(=O)c2cccc(S(=O)(=O)N3CCN(C)CC3)c2)cc1	A3A deaminase 60 | A3A conf inactive
COc1ccccc1N1CCN(/N=C/c2cccc(O)c2)CC1	none
O=C(/C=C/c1cccc(Cl)c1)c1ccc([N+](=O)[O-])o1	HKDC1 inh 61, PfGluPho inh 97
CCCOc1ccc(/C=C/C(=O)Nc2ccc([N+](=O)[O-])cc2)cc1	none
CC(=O)c1ccc(OCCCC(=O)Nc2cc(S(=O)(=O)N3CCCCC3)ccc2C)cc1	A3A deaminase 40 | A3A conf inactive
O=Cc1cn(-c2ccccc2)nc1-c1cc2c(ccc3ccccc32)oc1=O	A3A deaminase 77 | A3A conf inactive | UDG ctr A3A inactive
CCn1c(C)[n+](CC)c2ccc(C(=O)N(C)c3ccccc3)cc21	A3A deaminase 71 | A3A conf 80 | UDG ctr A3A inactive
CCOC(=O)/C(=C\c1ccccc1)C(=O)c1cc(C(C)=O)c(Nc2ccccc2)s1	none
CC(=O)N1C[C@H]2CON(C)[C@H]2C[C@H]1c1ccccc1Br	none (no result: APOBEC3G inh, A3A deaminase)
O=C(Oc1ccc(C(=S)N2CCC(O)CC2)cc1)c1ccc(Cl)cc1	none
CN(Cc1ccccc1)C(=O)CN1CCN(S(=O)(=O)c2ccccc2F)CC1	iPSC survival up 26 (no result: APOBEC3G inh, HKDC1 inh, A3A deaminase)
COc1ccc(CN2CCN(C(=O)c3ccco3)CC2)c(OC)c1OC	none
CCOc1ccc(N(CC(=O)N/N=C/c2cccnc2)S(C)(=O)=O)cc1	none
CC(=O)N1CCOC12CCN(Cc1ccccc1)CC2	none (no result: APOBEC3G inh, HKDC1 inh, A3A deaminase)
O=C(NC1CCN(C(=O)Nc2ccc(F)cc2)CC1)c1cccc(F)c1	none
Cc1ccc2c(c1)N(C)/C(=C/c1cccc[n+]1CCO)S2	A3A deaminase 48 | A3A conf 83 | UDG ctr A3A inactive
Cc1ccccc1COc1ccc(-c2nnn(CC(=O)O)n2)cc1	A3A deaminase 40 | A3A conf inactive | UDG ctr A3A inactive
Cc1cc(C)cc(N(C(=O)c2csnn2)C(C(=O)NC(C)(C)C)c2cccs2)c1 (stereo not drawn)	A3A deaminase 68 | A3A conf inactive | UDG ctr A3A inactive
CCc1n[nH]c(=S)n1/N=C/c1cccc2ccccc12	none
COC(=O)C1=C(C)N(CC2CC2)C(=NCc2cc(OC)c(OC)c(OC)c2)N[C@H]1c1ccccc1	A3A deaminase 47 | A3A conf 56 | UDG ctr A3A inactive
Cc1nn(Cc2ccc(F)cc2)c(C)c1NC(=O)c1cc2ncc(Br)cn2n1	A3A deaminase 41 | A3A conf inactive
N=C1/C(=C/c2ccc(Br)o2)C(=O)N=C2SC(CC(=O)N3CCCC3)=NN12	A3A deaminase 43 | A3A conf 45
CCN1/C(=C/c2cccc[n+]2C)Sc2ccc(OC)cc21	A3A deaminase 53 | A3A conf 87 | UDG ctr A3A inactive
CN(C(=O)c1cccc(C(=O)N(C)c2ccccc2)c1)c1ccccc1	none
COc1cccc(CNC(=O)c2ccc(F)c(S(=O)(=O)N3CCCCC3)c2)c1	none (no result: APOBEC3G inh, HKDC1 inh, A3A deaminase)
COc1ccc(Cl)cc1C(=O)NCCN1CCOCC1	none
O=[N+]([O-])c1ccc(Sc2cccc[n+]2[O-])c2nonc12	PfGluPho inh 115 (no result: APOBEC3G inh, A3A deaminase)
CN1CCN(c2nc(-c3ccc(Cl)cc3)cc(=O)[nH]2)CC1	none
CSc1ccc(S(=O)(=O)N2CCC(C(=O)NCc3ccccn3)CC2)cc1	A3A deaminase 59 | A3A conf 53 | UDG ctr A3A inactive
CC1=NC(=O)C(N=Nc2cccc(C(=O)O)c2)N1c1ccccc1 (stereo not drawn)	A3A deaminase 43 | A3A conf 63 | UDG ctr A3A inactive
COc1ccc(C(=O)NC2=Nc3ccccc3N=C(C)C2c2ccccc2)cc1 (stereo not drawn)	none
Cc1ccccc1Nc1nc(N)nc(COC(=O)CCNS(=O)(=O)c2ccccc2)n1	none
CCCNC(=O)C1(C)CCCN(Cc2csc(-c3ccccc3)n2)C1 (stereo not drawn)	none (no result: APOBEC3G inh, HKDC1 inh, PfGluPho inh, A3A deaminase)
Cc1ccc(/C=C2/SC(=O)N(CC(=O)N3CCOCC3)C2=O)s1	none
CC1Nc2ncnc(N3CCc4ccccc4C3)c2N(Cc2ccccc2)C1=O (stereo not drawn)	none (no result: APOBEC3G inh, HKDC1 inh, PfGluPho inh, A3A deaminase)
CN1/C(=C/c2cccc[n+]2C)Sc2ccccc21	A3A deaminase 62 | A3A conf 87 | UDG ctr A3A inactive
COc1cc(C(N)=O)cc(Br)c1OC	A3A deaminase 43.9 | A3A conf 47.4 | UDG ctr A3A inactive
COC1=C(N)C(=O)c2nc(-c3nc(C(=O)O)c(C)c(-c4ccc(OC)c(OC)c4O)c3N)ccc2C1=O	PfGluPho inh 93 (no result: iPSC survival up)
COc1ccc(C(CC(=O)N2CCCC2)c2c(OC)cc(OC)c3ccc(=O)oc23)cc1 (stereo not drawn)	none
COC(=O)C1=C(C)N(Cc2ccccc2)C(=NCc2cc(OC)c(OC)c(OC)c2)N[C@H]1c1ccc(Br)cc1	A3A deaminase 46 | A3A conf 60 | UDG ctr A3A inactive
CCOC(=O)c1c(NC(=O)OC)sc2c1CCC2	A3A deaminase 54 | A3A conf inactive | UDG ctr A3A inactive
CC(C)(C)c1cc[n+](C2=C([O-])c3ccccc3C(=O)/C2=N\S(=O)(=O)c2cccs2)cc1	none
O=C(Nc1ccccc1N1CCCC1)c1cccc(-c2cc3ccccc3oc2=O)c1	none
Cc1cc2c(cc1C)[n+](C)cn2CC(O)COCc1ccccc1 (stereo not drawn)	A3A deaminase 41 | A3A conf inactive
CCN1CCN(c2ccc(S(=O)(=O)N3CCCCC3)cc2NC(=O)c2cccc(C(F)(F)F)c2)CC1	A3A deaminase 57 | A3A conf 51 | UDG ctr A3A inactive
O=C(NCc1ccccn1)C1CCN(S(=O)(=O)c2ccccc2)CC1	none
CC1CCN(C(=O)CCC(=O)Nc2ccc([N+](=O)[O-])cc2)CC1	none (no result: APOBEC3G inh, HKDC1 inh, A3A deaminase)
C/C(N)=C(/C#N)C(=O)CSc1nc2ccccc2c(=O)n1Cc1ccc(F)cc1	A3A deaminase 47.1 | A3A conf inactive
CCOC(=O)[C@]12CCC=C1N(Cc1ccc(Cl)cc1Cl)C(=O)[C@H](CC(=O)NCc1ccc(OC)c(OC)c1)C2	none (no result: APOBEC3G inh, HKDC1 inh, PfGluPho inh, A3A deaminase)
CCCCc1nnc(NC(=O)c2cccc(S(=O)(=O)N3CCN(C)CC3)c2)s1	A3A deaminase 58 | A3A conf inactive
Cn1c(SCC(=O)N2CCOCC2)nnc1-c1cccc(NC(=O)c2ccccc2)c1	A3A deaminase 64 | A3A conf 66 | UDG ctr A3A inactive
COc1ccc(/C=N/Nc2ccc([N+](=O)[O-])cc2)cc1Cn1cc([N+](=O)[O-])cn1	none
